Experimental data published in ChEMBL document CHEMBL3580601, “Discovery of a Potent Parenterally Administered Factor XIa Inhibitor with Hydroxyquinolin-2(1H)-one as the P2' Moiety” (ACS Med Chem Lett, 2015).
≈ marks a conversion by molar mass, not a printed value. Values belong to the compound of their own block, whether it stands above or below them. Calls of active or inactive are those of the source. The rule behind the calls is not given here.

Experiments:
Coagulation factor XI [1] = biological target: T1, Coagulation factor XI (Homo sapiens, UniProt P03951); test: Inhibition of human coagulation factor 11a using p-nitroaniline as substrate assessed as substrate hydrolysis by spectrophotometry
T1 sequence (P03951 19-387 limits assumed): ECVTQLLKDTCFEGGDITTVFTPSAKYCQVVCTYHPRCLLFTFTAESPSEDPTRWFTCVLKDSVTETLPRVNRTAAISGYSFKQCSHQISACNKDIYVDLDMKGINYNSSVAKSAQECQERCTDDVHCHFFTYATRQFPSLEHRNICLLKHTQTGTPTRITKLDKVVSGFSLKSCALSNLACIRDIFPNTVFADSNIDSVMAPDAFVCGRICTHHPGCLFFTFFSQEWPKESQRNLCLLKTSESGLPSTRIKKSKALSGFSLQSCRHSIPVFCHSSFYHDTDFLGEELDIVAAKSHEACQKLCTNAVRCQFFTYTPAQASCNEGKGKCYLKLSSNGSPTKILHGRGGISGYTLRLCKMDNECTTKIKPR
T1 sequence (P03951 388-625 limits assumed): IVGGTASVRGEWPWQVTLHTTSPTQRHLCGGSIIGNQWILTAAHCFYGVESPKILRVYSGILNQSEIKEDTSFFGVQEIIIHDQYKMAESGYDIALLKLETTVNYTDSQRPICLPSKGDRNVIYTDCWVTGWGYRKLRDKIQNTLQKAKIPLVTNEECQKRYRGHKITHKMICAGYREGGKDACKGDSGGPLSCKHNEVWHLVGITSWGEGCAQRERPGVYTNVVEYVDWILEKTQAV
Method in brief: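 Human enzyme Ki, averaged over multiple determinations (n = 2).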

[2] = Half life in human liver microsomes; assay type: ADME
Plasma [3] = test: Anticoagulant activity in healthy human plasma assessed as concentration required to cause two fold prolongation of activated partial thromboplastin time; assay type: functional
[4] = Solubility in 50 mM pH 6.5 phosphate buffer using amorphous form of compound; assay type: physicochemical
Oryctolagus cuniculus [5] = test: Antithrombotic activity in iv dosed rabbit model of electrically induced carotid arterial thrombosis assessed as increase in integrated blood flow of the injured artery; assay type: functional, organism-based
Oryctolagus cuniculus [6] = test: Antithrombotic activity in iv dosed rabbit model of electrically induced carotid arterial thrombosis assessed as reduction in thrombus formation; assay type: functional, organism-based
Plasma [7] = test: Anticoagulant activity in rabbit plasma assessed as prolongation of prothrombin time at 100 uM; assay type: functional, cell-free; settings: Oryctolagus cuniculus
Plasma [8] = test: Anticoagulant activity in rabbit plasma assessed as prolongation of thrombin time at 100 uM; assay type: functional, cell-free; settings: Oryctolagus cuniculus
[9] = Half life in cynomolgus monkey at 1 mg/kg, iv; assay type: ADME, organism-based, Macaca fascicularis; settings: in vivo
[10] = Half life in dog at 1 mg/kg, iv; assay type: ADME, organism-based, Canis lupus familiaris; settings: in vivo
Method in brief: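 Dogs dosed IV at 1 mg/kg with the HCl salt in 10% DMAc/10% ethanol/10% propylene glycol/70% water, with half-life from the pharmacokinetic profile.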

[11] = Half life in rabbit at 1 mg/kg, iv; assay type: ADME, organism-based, Oryctolagus cuniculus; settings: in vivo
Method in brief: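 Rabbits given a single IV dose of 1 mg/kg of the HCl salt in 10% DMAc/90% D5W (5% dextrose in water), with half-life taken from the plasma PK profile.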

[12] = Half life in rat at 1 mg/kg, iv; assay type: ADME, organism-based; settings: in vivo
[13] = Inhibition of rabbit coagulation factor 11a using p-nitroaniline as substrate assessed as substrate hydrolysis at 37 degC by spectrophotometry; design: species or system Oryctolagus cuniculus
Kallikrein-1 = Kallikrein-1 (Homo sapiens, UniProt P06870); test: Inhibition of tissue kallikrein (unknown origin)
Kallikrein-1, sequence (P06870 whole entry): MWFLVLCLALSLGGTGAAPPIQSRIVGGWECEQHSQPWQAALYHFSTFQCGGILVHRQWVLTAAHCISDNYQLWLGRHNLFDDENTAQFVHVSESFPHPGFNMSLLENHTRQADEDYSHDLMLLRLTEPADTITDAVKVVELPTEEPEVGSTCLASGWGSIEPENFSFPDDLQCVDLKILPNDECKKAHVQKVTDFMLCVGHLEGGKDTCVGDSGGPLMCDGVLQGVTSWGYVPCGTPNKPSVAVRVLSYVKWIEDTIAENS
Method in brief: (§1)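 Ki against each human enzyme, averaged from duplicate IC50 determinations.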

[14] = biological target: Tissue-type plasminogen activator (Homo sapiens, UniProt P00750); test: Inhibition of tPA (unknown origin); method in brief: as §1
Tissue-type plasminogen activator, sequence (P00750 whole entry): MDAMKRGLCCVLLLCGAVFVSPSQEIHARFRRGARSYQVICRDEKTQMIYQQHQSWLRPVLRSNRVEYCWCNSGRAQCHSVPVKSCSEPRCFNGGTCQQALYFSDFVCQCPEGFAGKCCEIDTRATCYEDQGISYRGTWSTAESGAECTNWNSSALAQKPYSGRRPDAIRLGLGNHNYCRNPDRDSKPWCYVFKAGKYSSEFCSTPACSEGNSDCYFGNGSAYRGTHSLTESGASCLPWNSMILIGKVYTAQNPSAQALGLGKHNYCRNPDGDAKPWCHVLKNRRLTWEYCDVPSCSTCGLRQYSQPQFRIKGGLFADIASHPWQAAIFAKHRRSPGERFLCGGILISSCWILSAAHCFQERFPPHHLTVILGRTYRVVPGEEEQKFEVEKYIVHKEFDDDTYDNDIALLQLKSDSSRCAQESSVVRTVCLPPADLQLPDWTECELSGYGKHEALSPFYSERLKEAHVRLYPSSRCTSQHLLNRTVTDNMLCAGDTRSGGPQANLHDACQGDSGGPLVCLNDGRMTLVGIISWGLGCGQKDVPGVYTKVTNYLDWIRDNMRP

Coagulation factor IX = Coagulation factor IX (Homo sapiens, UniProt P00740); test: Inhibition of coagulation factor 9a (unknown origin); method in brief: as §1
Coagulation factor IX, sequence (P00740 47-191 limits assumed): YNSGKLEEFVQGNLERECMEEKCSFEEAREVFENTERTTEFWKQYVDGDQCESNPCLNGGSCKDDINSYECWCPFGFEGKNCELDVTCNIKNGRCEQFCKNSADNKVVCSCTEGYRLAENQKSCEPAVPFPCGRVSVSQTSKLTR
Coagulation factor IX, sequence (P00740 227-461 limits assumed): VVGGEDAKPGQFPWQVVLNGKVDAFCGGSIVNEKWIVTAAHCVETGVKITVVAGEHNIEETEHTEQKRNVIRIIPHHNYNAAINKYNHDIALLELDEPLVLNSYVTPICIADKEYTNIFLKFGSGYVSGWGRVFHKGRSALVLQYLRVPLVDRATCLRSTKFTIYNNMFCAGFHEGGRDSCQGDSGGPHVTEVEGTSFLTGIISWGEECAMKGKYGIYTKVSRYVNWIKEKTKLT

Plasma [15] = test: Anticoagulant activity in rabbit plasma assessed as concentration required to cause 1.5 fold prolongation of activated partial thromboplastin time
Prothrombin = Prothrombin (Homo sapiens, UniProt P00734); test: Inhibition of thrombin (unknown origin); method in brief: as §1
Plasma [16] = test: Anticoagulant activity in cynomolgus monkey plasma assessed as concentration required to cause 1.5 fold prolongation of activated partial thromboplastin time
[17] = Inhibition of chymotrypsin (unknown origin); design: species or system Homo sapiens; method in brief: as §1
Oryctolagus cuniculus [18] = species on record: Oryctolagus cuniculus; test: Toxicity in rabbit cuticle bleeding time model assessed as prologation of bleeding time at 100 uM; assay type: organism-based; settings: in vivo
[19] = biological target: Vitamin K-dependent protein C (Homo sapiens, UniProt P04070); test: Inhibition of APC (unknown origin); method in brief: as §1
Vitamin K-dependent protein C, sequence (P04070 43-197 limits assumed): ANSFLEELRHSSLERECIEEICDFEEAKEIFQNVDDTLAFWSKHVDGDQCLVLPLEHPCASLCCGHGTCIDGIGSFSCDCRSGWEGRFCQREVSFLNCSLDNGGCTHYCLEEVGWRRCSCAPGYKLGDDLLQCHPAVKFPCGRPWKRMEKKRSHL
Vitamin K-dependent protein C, sequence (P04070 212-461 limits assumed): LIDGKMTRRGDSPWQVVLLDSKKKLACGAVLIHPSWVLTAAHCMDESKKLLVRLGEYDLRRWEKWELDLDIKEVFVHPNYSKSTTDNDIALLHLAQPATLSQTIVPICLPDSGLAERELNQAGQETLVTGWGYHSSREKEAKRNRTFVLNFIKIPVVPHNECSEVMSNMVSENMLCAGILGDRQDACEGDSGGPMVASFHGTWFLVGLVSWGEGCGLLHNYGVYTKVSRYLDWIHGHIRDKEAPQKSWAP

[20] = biological target: Urokinase-type plasminogen activator (Homo sapiens, UniProt P00749); test: Inhibition of urokinase (unknown origin); method in brief: as §1
[21] = Unbound fraction in cynomolgus monkey plasma; assay type: ADME, cell-free, Macaca fascicularis
Coagulation factor VII = biological target: T2, Coagulation factor VII (Homo sapiens, UniProt P08709); test: Inhibition of coagulation factor 7a (unknown origin); method in brief: as §1
T2 sequence (P08709 whole entry): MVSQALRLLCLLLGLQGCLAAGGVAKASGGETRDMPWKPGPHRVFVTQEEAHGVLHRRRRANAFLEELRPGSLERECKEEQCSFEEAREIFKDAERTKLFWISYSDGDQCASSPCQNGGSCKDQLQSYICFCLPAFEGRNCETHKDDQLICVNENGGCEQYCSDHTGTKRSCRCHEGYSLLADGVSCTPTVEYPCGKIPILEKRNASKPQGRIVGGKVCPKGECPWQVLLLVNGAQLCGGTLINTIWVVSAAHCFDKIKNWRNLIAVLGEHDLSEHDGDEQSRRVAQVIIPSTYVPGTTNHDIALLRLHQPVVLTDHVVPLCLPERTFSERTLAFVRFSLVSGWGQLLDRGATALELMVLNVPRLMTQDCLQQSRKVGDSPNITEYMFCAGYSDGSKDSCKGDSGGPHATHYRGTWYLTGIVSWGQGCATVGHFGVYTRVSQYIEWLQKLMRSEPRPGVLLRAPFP

Coagulation factor XI [22] = biological target: T1, Coagulation factor XI; test: Inhibition of human coagulation factor 11a using p-nitroaniline as substrate assessed as substrate hydrolysis at 37 degC by spectrophotometry
Coagulation factor XII = biological target: T3, Coagulation factor XII (Homo sapiens, UniProt P00748); test: Inhibition of coagulation factor 12a (unknown origin); method in brief: as §1
T3 sequence (P00748 whole entry): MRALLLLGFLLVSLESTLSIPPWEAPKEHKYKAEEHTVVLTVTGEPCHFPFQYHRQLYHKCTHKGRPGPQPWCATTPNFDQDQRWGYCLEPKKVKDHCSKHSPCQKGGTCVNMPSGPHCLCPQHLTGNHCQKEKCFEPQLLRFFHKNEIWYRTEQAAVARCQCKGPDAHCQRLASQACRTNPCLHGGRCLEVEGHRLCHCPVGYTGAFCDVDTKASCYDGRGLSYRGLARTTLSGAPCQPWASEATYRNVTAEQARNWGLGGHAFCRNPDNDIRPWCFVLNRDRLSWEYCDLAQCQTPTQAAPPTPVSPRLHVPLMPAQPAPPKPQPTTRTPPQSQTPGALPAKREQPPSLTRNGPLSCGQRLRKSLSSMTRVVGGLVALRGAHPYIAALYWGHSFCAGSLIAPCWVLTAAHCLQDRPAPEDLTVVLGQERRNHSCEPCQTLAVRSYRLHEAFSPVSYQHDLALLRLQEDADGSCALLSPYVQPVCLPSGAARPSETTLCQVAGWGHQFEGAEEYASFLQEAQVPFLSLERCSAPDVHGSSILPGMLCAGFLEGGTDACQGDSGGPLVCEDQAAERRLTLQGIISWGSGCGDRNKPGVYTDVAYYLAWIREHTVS

Plasma [23] = test: Anticoagulant activity in dog plasma assessed as concentration required to cause 1.5 fold prolongation of activated partial thromboplastin time
Trypsin = Trypsin (Homo sapiens, UniProt P07477+P07478+P35030); test: Inhibition of trypsin (unknown origin); assay type: protein assay; method in brief: as §1
[24] = Unbound fraction in rat plasma; assay type: ADME, cell-free
[25] = Unbound fraction in dog plasma; assay type: ADME, cell-free, Canis lupus familiaris
[26] = Unbound fraction in rabbit plasma; assay type: ADME, cell-free, Oryctolagus cuniculus
Plasma [27] = test: Anticoagulant activity in rat plasma assessed as concentration required to cause 1.5 fold prolongation of activated partial thromboplastin time
Coagulation factor X = Coagulation factor X (Homo sapiens, UniProt P00742); test: Inhibition of coagulation factor 10a (unknown origin); method in brief: as §1
Coagulation factor X, sequence (P00742 41-179 limits assumed): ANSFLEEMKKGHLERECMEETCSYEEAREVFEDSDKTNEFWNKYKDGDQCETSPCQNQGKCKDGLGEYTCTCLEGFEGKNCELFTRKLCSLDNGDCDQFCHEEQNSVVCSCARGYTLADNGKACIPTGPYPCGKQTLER
Coagulation factor X, sequence (P00742 235-488 limits assumed): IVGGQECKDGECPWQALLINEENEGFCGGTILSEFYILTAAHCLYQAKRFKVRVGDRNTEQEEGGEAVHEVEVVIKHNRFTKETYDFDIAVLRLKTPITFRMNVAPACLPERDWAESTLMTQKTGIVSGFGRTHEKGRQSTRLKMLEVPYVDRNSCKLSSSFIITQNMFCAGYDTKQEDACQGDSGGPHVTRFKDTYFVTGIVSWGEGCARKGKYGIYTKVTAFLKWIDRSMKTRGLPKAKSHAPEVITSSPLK

Plasma kallikrein = Plasma kallikrein (Homo sapiens, UniProt P03952); test: Inhibition of plasma kallikrein (unknown origin); method in brief: as §1
Plasma kallikrein, sequence (P03952 20-390 limits assumed): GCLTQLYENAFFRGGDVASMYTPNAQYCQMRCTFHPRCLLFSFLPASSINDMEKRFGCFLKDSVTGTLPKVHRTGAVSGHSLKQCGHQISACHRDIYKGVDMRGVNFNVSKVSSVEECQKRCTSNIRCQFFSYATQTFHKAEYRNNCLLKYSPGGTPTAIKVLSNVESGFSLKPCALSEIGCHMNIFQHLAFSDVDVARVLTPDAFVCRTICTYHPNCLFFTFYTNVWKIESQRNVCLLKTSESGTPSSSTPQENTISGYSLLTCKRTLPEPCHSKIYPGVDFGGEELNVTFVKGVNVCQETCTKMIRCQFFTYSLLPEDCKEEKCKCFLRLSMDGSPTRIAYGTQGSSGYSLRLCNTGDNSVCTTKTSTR
Plasma kallikrein, sequence (P03952 391-638 limits assumed): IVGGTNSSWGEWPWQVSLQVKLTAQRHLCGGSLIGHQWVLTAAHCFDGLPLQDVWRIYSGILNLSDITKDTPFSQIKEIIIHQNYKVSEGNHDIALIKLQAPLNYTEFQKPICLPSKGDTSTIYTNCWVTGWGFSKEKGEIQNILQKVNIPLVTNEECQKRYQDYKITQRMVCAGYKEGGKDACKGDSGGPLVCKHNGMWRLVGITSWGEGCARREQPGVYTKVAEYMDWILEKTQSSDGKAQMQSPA

Plasma [28] = test: Anticoagulant activity in rabbit plasma assessed as prolongation of activated partial thromboplastin time at 100 uM; assay type: functional, Oryctolagus cuniculus
[29] = Unbound fraction in human plasma; assay type: ADME, cell-free

SMILES: COC(=O)Nc1ccc(-c2nc([C@H](Cc3ccccc3)NC(=O)/C=C/c3cc(Cl)ccc3-n3cnnn3)[nH]c2Cl)cc1
Ki (Coagulation factor XI [1]): 3.7 nM
half-life [2]: 46 min
solubility [4]: < 1 µg/mL
2aPTT (Plasma [3]): 19 µM

SMILES: Cc1ccc(-n2cnnn2)c(CCC(=O)N[C@@H](Cc2ccccc2)c2nc(-c3ccc4[nH]c(=O)ccc4c3)c(Cl)[nH]2)c1
Ki (Coagulation factor XI [1]): 12 nM
half-life [2]: 2.2 min
2aPTT (Plasma [3]): 69 µM

SMILES: CN1CCN(C(=O)C[C@H](NC(=O)/C=C/c2cc(Cl)ccc2-n2cnnn2)c2nc(-c3ccc4[nH]c(=O)cc(O)c4c3)c(Cl)[nH]2)CC1 [listing 1 of 2 here]
Activity (Oryctolagus cuniculus [5]): Dose-dependent effect
Activity (Oryctolagus cuniculus [6]): Dose-dependent effect
Activity (Plasma [7]): inactive
Activity (Plasma [8]): inactive

SMILES: CN1CCN(C(=O)C[C@H](NC(=O)/C=C/c2cc(Cl)ccc2-n2cnnn2)c2nc(-c3ccc4[nH]c(=O)cc(O)c4c3)c(Cl)[nH]2)CC1.Cl
half-life [9]: 114 min
half-life [10]: 66 min
half-life [11]: 66 min

SMILES: CN1CCN(C(=O)C[C@H](NC(=O)/C=C/c2cc(Cl)ccc2-n2cnnn2)c2nc(-c3ccc4[nH]c(=O)cc(O)c4c3)c(Cl)[nH]2)CC1.O=C(O)C(F)(F)F
half-life [12]: 66 min

SMILES: O=C(/C=C/c1cc(Cl)ccc1-n1cnnn1)N[C@@H](Cc1ccccc1)c1nc(-c2ccc3c(c2)CCC(=O)N3)c(Cl)[nH]1
Ki (Coagulation factor XI [1]): 19 nM
half-life [2]: 48 min
2aPTT (Plasma [3]): 60 µM

Second part, led by results:

Ki (Coagulation factor XI [1]): 0.32 nM
half-life [2]: 6.6 min
SMILES: O=C(CCc1cc(Cl)ccc1-n1cnnn1)N[C@@H](Cc1ccccc1)c1nc(-c2ccc3[nH]c(=O)cc(O)c3c2)c(Cl)[nH]1
2aPTT (Plasma [3]): 7.2 µM

Ki (Coagulation factor XI [1]): 0.7 nM
half-life [2]: 6.2 min
solubility [4]: 1 µg/mL (≈ 1.56 µM)
SMILES: COC(=O)Nc1ccc(-c2nc([C@H](CC(=O)N3CCOCC3)NC(=O)/C=C/c3cc(Cl)ccc3-n3cnnn3)[nH]c2Cl)cc1
2aPTT (Plasma [3]): 7.4 µM

Ki (Coagulation factor XI [1]): 0.4 nM
half-life [2]: 25 min
solubility [4]: 44 µg/mL (≈ 67.3 µM)
SMILES: COC(=O)Nc1ccc(-c2nc([C@H](CC(=O)N3CCN(C)CC3)NC(=O)/C=C/c3cc(Cl)ccc3-n3cnnn3)[nH]c2Cl)cc1
2aPTT (Plasma [3]): 3.7 µM

Ki (Coagulation factor XI [1]): 0.6 nM
half-life [2]: 45 min
solubility [4]: 3 µg/mL (≈ 4.4 µM)
SMILES: COC(=O)Nc1ccc(-c2nc([C@H](CC(=O)N3CCN(C(C)=O)CC3)NC(=O)/C=C/c3cc(Cl)ccc3-n3cnnn3)[nH]c2Cl)cc1
2aPTT (Plasma [3]): 4.6 µM

Ki (Coagulation factor XI [1]): 0.3 nM
half-life [2]: 154 min
solubility [4]: 1 µg/mL (≈ 1.45 µM)
SMILES: COC(=O)Nc1ccc(-c2nc([C@H](CC(=O)N3CCS(=O)(=O)CC3)NC(=O)/C=C/c3cc(Cl)ccc3-n3cnnn3)[nH]c2Cl)cc1
2aPTT (Plasma [3]): 3.6 µM

Ki (Coagulation factor XI [1]): 0.18 nM
half-life [2]: 56 min
SMILES: O=C(/C=C/c1cc(Cl)ccc1-n1cnnn1)N[C@@H](Cc1ccccc1)c1nc(-c2ccc3[nH]c(=O)cc(O)c3c2)c(Cl)[nH]1
2aPTT (Plasma [3]): 11 µM

Ki (Coagulation factor XI [1]): 0.5 nM
half-life [2]: 10 min
SMILES: Cc1ccc(-n2cnnn2)c(CCC(=O)N[C@@H](Cc2ccccc2)c2nc(-c3ccc4[nH]c(=O)cc(O)c4c3)c(Cl)[nH]2)c1
2aPTT (Plasma [3]): 9.1 µM

Ki [13]: 0.58 nM
Ki (Kallikrein-1): > 30000 nM
Ki [14]: 29000 nM
Ki (Coagulation factor IX): > 60000 nM
Ki (Prothrombin): 7400 nM
Ki (Coagulation factor XI [1]): 0.04 nM
Ki [17]: 400 nM
EC50 (Oryctolagus cuniculus [6]): 530 nM
Ki [19]: > 54000 nM
half-life [2]: > 200 min
Ki [20]: > 1600 nM
solubility [4]: 17 µg/mL (≈ 25.6 µM)
fraction unbound [21]: 0.08
Ki (Coagulation factor VII): > 13300 nM
Ki (Coagulation factor XI [22]): 0.1 nM
Ki (Coagulation factor XII): > 20000 nM
Ki (Trypsin): 6200 nM
fraction unbound [24]: 0.026
fraction unbound [25]: 0.18
fraction unbound [26]: 0.07
Ki (Coagulation factor X): > 9000 nM
Ki (Plasma kallikrein): 7 nM
fraction unbound [29]: 0.08
SMILES: CN1CCN(C(=O)C[C@H](NC(=O)/C=C/c2cc(Cl)ccc2-n2cnnn2)c2nc(-c3ccc4[nH]c(=O)cc(O)c4c3)c(Cl)[nH]2)CC1 [listing 2 of 2 here]
EC1.5 (Plasma [15]): 1 µM
EC1.5 (Plasma [16]): 0.3 µM
Activity (Oryctolagus cuniculus [18]): Non-toxic
EC1.5 (Plasma [23]): 0.3 µM
2aPTT (Plasma [3]): 1 µM
EC1.5 (Plasma [27]): >20 µM
fold change (FC) (Plasma [28]): 3.2
